Measured values reported in ChEMBL document CHEMBL3259548, “Design, synthesis and biological evaluation of novel isoniazid derivatives with potent antitubercular activity” (Eur J Med Chem, 2014).
Converted amounts (≈) assume the structure as drawn.

System: Vero
Assay: Cytotoxicity against african green monkey Vero cells after 48 hrs by MTT assay
Type: cell-based
Settings: Chlorocebus sabaeus

| Compound | IC50 [µM] |
| --- | --- |
| O=Cc1cccc(/C=N/NC(=O)c2ccncc2)c1 | > 200 |
| O=Cc1ccc(/C=N/NC(=O)c2ccncc2)cc1 | > 200 |
| O=C(N/N=C/c1cccc(CO)c1)c1ccncc1 | > 200 |
| O=C(N/N=C/c1ccc(CO)cc1)c1ccncc1 | > 200 |
| O=C(NN=C1CCCC1)c1ccncc1 | > 190 |
| O=C(NN=C1CCC(c2ccccc2)CC1)c1ccncc1 (configuration not stated) | > 200 |
| CCCCCCCCCC(=O)NNC(=O)c1ccncc1 | > 75 |
| O=C(NNC1CCC(c2ccccc2)CC1)c1ccncc1 (configuration not stated) | > 200 |
| NNC(=O)c1ccnc(NN)c1 | > 200 |
| NNC(=O)c1ccncc1 [ISONIAZID] | > 200 |

System: Mycobacterium tuberculosis
Assay: Antitubercular activity against Mycobacterium tuberculosis H37Rv ATCC 27294 by BACTEC 960 assay
Type: functional
Settings: not given

| Compound | MIC [µM] |
| --- | --- |
| NNC(=O)c1ccncc1N | 9.86 (≈ 1.5 µg/mL) |
| CC(=O)NNC(=O)c1ccncc1 | 44.6 (≈ 8 µg/mL) |
| O=C(NNS(=O)(=O)c1ccc([N+](=O)[O-])cc1)c1ccncc1 | 186 (≈ 60 µg/mL) |
| O=C(NNS(=O)(=O)c1ccccc1)c1ccncc1 | 10.8 (≈ 3 µg/mL) |
| C/C(=N/NC(=O)c1ccncc1)c1cccc(CN2CCNCC2)c1O | 8.61 (≈ 3.04 µg/mL) |
| N/C(COc1ccc(Cl)cc1)=N\NC(=O)c1ccncc1 | 10.2 (≈ 3.12 µg/mL) |
| O=C(NNC(=O)c1ccncc1)c1ccncc1 | 33 (≈ 8 µg/mL) |
| Cc1ccccc1OC/C(N)=N/NC(=O)c1ccncc1 | 44 (≈ 12.5 µg/mL) |
| CCCCCCCCC(=O)NNC(=O)c1ccncc1 | 0.09 (≈ 0.025 µg/mL) |
| Cc1cccc(OC/C(N)=N/NC(=O)c2ccncc2)c1 | 11 (≈ 3.12 µg/mL) |
| Cc1ccc(OC/C(N)=N/NC(=O)c2ccncc2)cc1 | 22 (≈ 6.25 µg/mL) |
| N/C(COc1cccc(Cl)c1)=N\NC(=O)c1ccncc1 | 10.2 (≈ 3.12 µg/mL) |
| C/C(=N\NC(=O)c1ccncc1)c1cccc(CN(C)C)c1O | 2.29 (≈ 0.715 µg/mL) |
| CCCCN(CCCC)Cc1cccc(/C(C)=N/NC(=O)c2ccncc2)c1O | 4.43 (≈ 1.76 µg/mL) |
| C/C(=N\NC(=O)c1ccncc1)c1cccc(CN2CCCCC2)c1O | 4.61 (≈ 1.62 µg/mL) |
| C/C(=N\NC(=O)c1ccncc1)c1cccc(CN2CCCC2)c1O | 2.2 (≈ 0.745 µg/mL) |
| C/C(=N\NC(=O)c1ccncc1)c1cccc(CN2CCOCC2)c1O | 3.57 (≈ 1.27 µg/mL) |
| C/C(=N\NC(=O)c1ccncc1)c1cccc(CN(c2ccccc2)c2ccccc2)c1O | 0.56 (≈ 0.244 µg/mL) |
| C/C(=N\NC(=O)c1ccncc1)c1cccc(CN2CCN(C)CC2)c1O | 3.36 (≈ 1.23 µg/mL) |
| C/C(=N\NC(=O)c1ccncc1)c1cccc(CN(Cc2ccccc2)Cc2ccccc2)c1O | 1.3 (≈ 0.604 µg/mL) |
| C/C(=N\NC(=O)c1ccncc1)c1cccc(CN2CCN(c3cc4c(cc3F)c(=O)c(C(=O)O)cn4C3CC3)CC2)c1O | 1.26 (≈ 0.754 µg/mL) |
| CCn1cc(C(=O)O)c(=O)c2cc(F)c(N3CCN(Cc4cccc(/C(C)=N/NC(=O)c5ccncc5)c4O)C(C)C3)c(F)c21 (configuration not stated) | 0.9 (≈ 0.557 µg/mL) |
| C/C(=N\NC(=O)c1ccncc1)c1cccc(CN2CCN(c3ccccn3)CC2)c1O | 0.88 (≈ 0.379 µg/mL) |
| CCCCCCCCCCCCNNC(=O)c1ccncc1 | 0.164 (≈ 0.0501 µg/mL) |

| Compound | MIC [µM] |
| --- | --- |
| O=C(NNCc1ccco1)c1ccncc1 | 69.1 (≈ 15 µg/mL) |
| Nc1ccc(S(=O)(=O)NNC(=O)c2ccncc2)cc1 | 2050 (≈ 600 µg/mL) |
| O=C(N/N=C(\CO)C(O)C(O)C(O)CO)c1ccncc1 (configuration not stated) | 0.2 (≈ 0.0599 µg/mL) |
| CNC1C(OC2C(OC3C(O)C(O)C(NC(=N)N)C(O)C3NC(=N)N)OC(C)C2(O)/C=N\NC(=O)c2ccncc2)OC(CO)C(O)C1O (configuration not stated) | 0.214 (≈ 0.15 µg/mL) |
| Cc1cc(C(=O)NN)ccn1 | 5.2 (≈ 0.786 µg/mL) |
| CCc1cc(C(=O)NN)ccn1 | 21.1 (≈ 3.49 µg/mL) |
| CCCc1cc(C(=O)NN)ccn1 | 55.2 (≈ 9.89 µg/mL) |
| COc1cc(C(=O)NN)ccn1 | 153 (≈ 25.6 µg/mL) |
| CCOc1cc(C(=O)NN)ccn1 | 450 (≈ 81.5 µg/mL) |
| NNC(=O)c1ccnc(N)c1 | 14.5 (≈ 2.21 µg/mL) |
| CC(=O)Nc1cc(C(=O)NN)ccn1 | 2150 (≈ 418 µg/mL) |
| CC(=O)NCc1cc(C(=O)NN)ccn1 | 243 (≈ 50.6 µg/mL) |
| CCN(CC)c1cc(C(=O)NN)ccn1 | 717 (≈ 149 µg/mL) |
| NNC(=O)c1ccnc(Cl)c1 | 392 (≈ 67.3 µg/mL) |
| NNC(=O)c1ccnc(I)c1 | 254 (≈ 66.8 µg/mL) |
| NNC(=O)c1ccnc([N+](=O)[O-])c1 | 371 (≈ 67.6 µg/mL) |
| NNC(=O)c1ccnc(-c2ccccc2)c1 | 50 (≈ 10.7 µg/mL) |
| NNC(=O)c1ccnc(Cc2ccccc2)c1 | 38.5 (≈ 8.75 µg/mL) |
| C=Cc1cc(C(=O)NN)ccn1 | 35 (≈ 5.71 µg/mL) |
| Cc1ccc(C)n1NC(=O)c1ccncc1 | 46.5 (≈ 10 µg/mL) |
| CC(O)(NNC(=O)c1ccncc1)C(=O)O (configuration not stated) | 0.266 (≈ 0.0599 µg/mL) |
| O=C(NNC(O)C(Cl)(Cl)Cl)c1ccncc1 (configuration not stated) | 0.141 (≈ 0.0401 µg/mL) |
| CC(C)(C#N)NNC(=O)c1ccncc1 | 0.294 (≈ 0.06 µg/mL) |
| O=CNNC(=O)c1ccncc1 | 18.2 (≈ 3 µg/mL) |

| Compound | MIC [µM] |
| --- | --- |
| CCCCCC/C=N/NC(=O)c1ccncc1 | 0.129 (≈ 0.0301 µg/mL) |
| C/C=C/CCCCCCC/C=N/NC(=O)c1ccncc1 | 0.522 (≈ 0.15 µg/mL) |
| CCCCCCCCCC/C=N/NC(=O)c1ccncc1 | 1.04 (≈ 0.3 µg/mL) |
| CCC(CC)=NNC(=O)c1ccncc1 | 0.097 (≈ 0.0199 µg/mL) |
| CCCCC/C(C)=N/NC(=O)c1ccncc1 | 0.129 (≈ 0.0301 µg/mL) |
| CC1CCC(=NNC(=O)c2ccncc2)CC1 (configuration not stated) | 0.303 (≈ 0.0701 µg/mL) |
| CC(C)COc1ccc(/C=N/NC(=O)c2ccncc2)cc1 | 0.673 (≈ 0.2 µg/mL) |
| CC(C)CCOc1ccc(/C=N/NC(=O)c2ccncc2)cc1 | 0.161 (≈ 0.0501 µg/mL) |
| CCN(CC)c1ccc(/C=N/NC(=O)c2ccncc2)cc1 | 2.02 (≈ 0.6 µg/mL) |
| CC(=O)C/C(C)=N/NC(=O)c1ccncc1 | 3.65 (≈ 0.8 µg/mL) |
| O=C(N/N=C/C(O)C(O)C(O)CO)c1ccncc1 (configuration not stated) | 0.186 (≈ 0.0501 µg/mL) |
| CC(C)/C=N\NC(=O)c1ccncc1 | 0.523 (≈ 0.1 µg/mL) |
| CC(=O)Nc1ccc(/C=N\NC(=O)c2ccncc2)cc1 | 0.283 (≈ 0.0799 µg/mL) |
| CC(C)CNNC(=O)c1ccncc1 | 0.517 (≈ 0.0999 µg/mL) |
| CCC(C)NNC(=O)c1ccncc1 (configuration not stated) | 2.07 (≈ 0.4 µg/mL) |
| CCC(CC)NNC(=O)c1ccncc1 | 14.5 (≈ 3 µg/mL) |
| O=C(NNC1CCCCC1)c1ccncc1 | 22.8 (≈ 5 µg/mL) |
| CC1CCCC(NNC(=O)c2ccncc2)C1 (configuration not stated) | 17.1 (≈ 4 µg/mL) |
| CC1CCC(NNC(=O)c2ccncc2)CC1 (configuration not stated) | 21.4 (≈ 5 µg/mL) |
| O=Cc1cccc(/C=N/NC(=O)c2ccncc2)c1 | 0.28 (≈ 0.0709 µg/mL) |
| O=Cc1ccc(/C=N/NC(=O)c2ccncc2)cc1 | 0.24 (≈ 0.0608 µg/mL) |
| O=C(N/N=C/c1cccc(CO)c1)c1ccncc1 | 0.47 (≈ 0.12 µg/mL) |
| O=C(N/N=C/c1ccc(CO)cc1)c1ccncc1 | 0.27 (≈ 0.0689 µg/mL) |
| O=C(NN=C1CCCC1)c1ccncc1 | 0.2 (≈ 0.0406 µg/mL) |

| Compound | MIC [µM] |
| --- | --- |
| O=C(NN=C1CCC(c2ccccc2)CC1)c1ccncc1 (configuration not stated) | 0.27 (≈ 0.0792 µg/mL) |
| COC(=O)c1ccc(/C=N/NC(=O)c2ccncc2)cc1 | 1.06 (≈ 0.3 µg/mL) |
| O=C(N/N=C/c1ccc(Oc2ccccc2)cc1)c1ccncc1 | 0.95 (≈ 0.301 µg/mL) |
| CCCCCCCCCC(=O)NNC(=O)c1ccncc1 | 0.38 (≈ 0.111 µg/mL) |
| CCCCCC(C)C(=O)NNC(=O)c1ccncc1 (configuration not stated) | 3.04 (≈ 0.801 µg/mL) |
| O=C(NNC1CCC(c2ccccc2)CC1)c1ccncc1 (configuration not stated) | 0.44 (≈ 0.13 µg/mL) |
| NNC(=O)c1ccnc(NN)c1 | 0.42 (≈ 0.0702 µg/mL) |
| O=C(NNC(=O)C(O)C(O)C(O)CO)c1ccncc1 (configuration not stated) | 0.501 (≈ 0.143 µg/mL) |
| CCN(CC)CN(C)c1ccc(/C=N/NC(=O)c2ccncc2)cc1 | 0.236 (≈ 0.0801 µg/mL) |
| O=C(NNC(=O)C(O)C(OC1OC(CO)C(O)C(O)C1O)C(O)CO)c1ccncc1 (configuration not stated) | 0.346 (≈ 0.155 µg/mL) |
| N/C(COc1ccc([N+](=O)[O-])cc1)=N/NC(=O)c1ccncc1 | 19.8 (≈ 6.25 µg/mL) |
| C/C(=N/NC(=O)c1ccncc1)c1cccc(CN2CCN(Cc3ccccn3)CC2)c1O | 0.87 (≈ 0.387 µg/mL) |
| C/C(=N/NC(=O)c1ccncc1)c1cccc(CN2CCN(Cc3ccc(F)cn3)CC2)c1O | 2.04 (≈ 0.944 µg/mL) |
| NNC(=O)c1ccnc(F)c1 | 2.58 (≈ 0.4 µg/mL) |
| Cc1cnccc1C(=O)NN | 1320 (≈ 200 µg/mL) |
| NNC(=O)c1ccnc(Br)c1 | 69.4 (≈ 15 µg/mL) |
| C/C=N/NC(=O)c1ccncc1 | 0.245 (≈ 0.04 µg/mL) |
| CCN(CC)Cc1cccc(/C(C)=N\NC(=O)c2ccncc2)c1O | 3.93 (≈ 1.34 µg/mL) |
| CC(C)=NNC(=O)c1ccncc1 | 0.113 (≈ 0.02 µg/mL) |
| O=C(NN=C1CCCCC1)c1ccncc1 | 0.028 (≈ 0.00608 µg/mL) |
| CC(C)NNC(=O)c1ccncc1 [IPRONIAZID] | 2.23 (≈ 0.4 µg/mL) |
| NNC(=O)c1ccncc1 [ISONIAZID] | 0.146 (≈ 0.02 µg/mL) |

System: not listed separately
Assay: Selectivity index, ratio of IC50 for african green monkey Vero cells to MIC for Mycobacterium tuberculosis H37Rv ATCC 27294
Type: toxicity, cell-based
Settings: read-out: Selectivity Index
In short: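 Vero cells were seeded at ~4×10^5 cells/mL and grown 48 h at 37 °C in 5% CO2. […] MTT 0.5 mg/mL was added for 2 h and formazan dissolved in DMSO, with absorbance read at 570 nm to give IC50. SI = IC50 / H37Rv MIC (IC99).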

| Compound | selectivity ratio |
| --- | --- |
| O=Cc1cccc(/C=N/NC(=O)c2ccncc2)c1 | > 724 |
| O=Cc1ccc(/C=N/NC(=O)c2ccncc2)cc1 | > 844 |
| O=C(N/N=C/c1cccc(CO)c1)c1ccncc1 | > 425 |
| O=C(N/N=C/c1ccc(CO)cc1)c1ccncc1 | > 729 |
| O=C(NN=C1CCCC1)c1ccncc1 | > 965 |
| O=C(NN=C1CCC(c2ccccc2)CC1)c1ccncc1 (configuration not stated) | > 733 |
| CCCCCCCCCC(=O)NNC(=O)c1ccncc1 | > 530 |
| O=C(NNC1CCC(c2ccccc2)CC1)c1ccncc1 (configuration not stated) | > 454 |
| NNC(=O)c1ccnc(NN)c1 | > 478 |
| NNC(=O)c1ccncc1 [ISONIAZID] | > 686 |

System: not listed separately
Assay: Octanol-water partition co-efficient, log P of the compound by shake-flask method
Type: physicochemical
Settings: not given

| Compound | logP |
| --- | --- |
| O=Cc1cccc(/C=N/NC(=O)c2ccncc2)c1 | 1.33 |
| O=Cc1ccc(/C=N/NC(=O)c2ccncc2)cc1 | 1.32 |
| O=C(N/N=C/c1cccc(CO)c1)c1ccncc1 | 0.902 |
| O=C(N/N=C/c1ccc(CO)cc1)c1ccncc1 | 0.731 |
| O=C(NN=C1CCCC1)c1ccncc1 | 0.22 |
| O=C(NN=C1CCC(c2ccccc2)CC1)c1ccncc1 (configuration not stated) | 1.97 |
| COC(=O)c1ccc(/C=N/NC(=O)c2ccncc2)cc1 | 1.32 |
| O=C(N/N=C/c1ccc(Oc2ccccc2)cc1)c1ccncc1 | 3.7 |
| CCCCCCCCCC(=O)NNC(=O)c1ccncc1 | 3.46 |
| CCCCCC(C)C(=O)NNC(=O)c1ccncc1 (configuration not stated) | 2.09 |
| O=C(NNC1CCC(c2ccccc2)CC1)c1ccncc1 (configuration not stated) | 2.83 |
| NNC(=O)c1ccnc(NN)c1 | -0.541 |
| NNC(=O)c1ccncc1 [ISONIAZID] | -0.851 |
